Data taken from ChEMBL document CHEMBL5724801, “EUbOPEN Chemogenomics Library - Multiplex” (2024).
Where “and” joins values, the source holds several entries; their conditions need not be identical. Equal values may be shown once.

Test system: Fibroblast
Assay: Multiplex assay against human fibroblast
Assay type: toxicity, cell-based
Settings: 12 h, 1 µM, compound concentration 1 uM
Outline: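 Four dyes were applied at seeding to live cells: Hoechst33342, BioTracker Green Microtubule Cytoskeleton Dye, MitoTracker Red and Annexin V Alexa Fluor 680. Imaging after compound addition used a CQ1 microscope at 37°C and 5% CO2. CellPathfinder machine-learning gating then sorted cells into Hoechst high-intensity objects or normal cells, normal cells into healthy, pyknosed or fragmented nuclei, and pyknosed cells into mitotic or apoptotic, with tubulin, mitochondrial-mass and membrane-permeability phenotypes given as per cents of healthy-nucleus cells.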

Compound	Population Apoptotic (%)	Population Fragmented Nuclei (%)	Population Healthy Nuclei (%)	Population Hoechst High Intensity Objects (%)	Population Membrane Permeable-Phenotype (%)	Population Mitochondria Different-Phenotype (%)	Population Mitotic Cells (%)	Population Normal (%)	Population Pyknosed Nuclei (%)	Population Tubulin-Different-Phenotype (%)
C[C@@H]1C[C@H]2[C@@H]3CCC4=CC(=O)C=C[C@]4(C)[C@@]3(F)[C@@H](O)C[C@]2(C)[C@@]1(O)C(=O)CO [DEXAMETHASONE]	62% and 38%	18% and 30%	66% and 48%	7% and 3%	0% and 9%	2% and 4%	37% and 61%	92% and 96%	15% and 20%	26% and 52%
COc1c(C)cc(NC(=O)c2nn(Cc3ccc(F)cc3)c3c2CN(C(=O)c2ccc[nH]2)C[C@]3(C)C(N)=O)cc1C	42% and 46%	21% and 16%	58% and 51%	2% and 3%	1% and 6%	18% and 11%	57% and 53%	97% and 96%	20% and 31%	64% and 72%
S=C(NCCCc1c[nH]cn1)NCCCN(Cc1ccc(Cl)c(Cl)c1)c1ccc(Br)cn1	40% and 31%	13% and 30%	71% and 50%	5% and 4%	1% and 5%	5% and 6%	60% and 68%	94% and 95%	14% and 18%	26% and 37%
C[C@@H]1CC(=O)Nc2cccc(-c3ccc4c(c3)c(-c3cnn(C)c3)nn4C)c2N1	38%	20% and 26%	63% and 47%	1% and 5%	0% and 8%	4% and 12%	61%	98% and 94%	15% and 26%	31% and 51%

Same assay, conditions: 12 h, 1 µM, compound concentration 1 uM

Compound	Total Cell Count
COc1c(C)cc(NC(=O)c2nn(Cc3ccc(F)cc3)c3c2CN(C(=O)c2ccc[nH]2)C[C@]3(C)C(N)=O)cc1C	95 and 86
S=C(NCCCc1c[nH]cn1)NCCCN(Cc1ccc(Cl)c(Cl)c1)c1ccc(Br)cn1	142 and 181
C[C@@H]1CC(=O)Nc2cccc(-c3ccc4c(c3)c(-c3cnn(C)c3)nn4C)c2N1	115 and 105

Same assay, conditions: 12 h, 10 µM, compound concentration 10 uM

Compound	Population Apoptotic (%)	Population Fragmented Nuclei (%)	Population Healthy Nuclei (%)	Population Hoechst High Intensity Objects (%)	Population Membrane Permeable-Phenotype (%)	Population Mitochondria Different-Phenotype (%)	Population Mitotic Cells (%)	Population Normal (%)	Population Pyknosed Nuclei (%)	Population Tubulin-Different-Phenotype (%)
C[C@@H]1C[C@H]2[C@@H]3CCC4=CC(=O)C=C[C@]4(C)[C@@]3(F)[C@@H](O)C[C@]2(C)[C@@]1(O)C(=O)CO [DEXAMETHASONE]	35% and 30%	20% and 24%	65% and 52%	2% and 6%	1% and 4%	5% and 2%	65% and 69%	98% and 93%	13% and 23%	22% and 53%
COc1c(C)cc(NC(=O)c2nn(Cc3ccc(F)cc3)c3c2CN(C(=O)c2ccc[nH]2)C[C@]3(C)C(N)=O)cc1C	47% and 52%	12% and 29%	58% and 38%	1% and 2%	0% and 6%	25% and 30%	52% and 47%	98% and 97%	29% and 32%	90%
S=C(NCCCc1c[nH]cn1)NCCCN(Cc1ccc(Cl)c(Cl)c1)c1ccc(Br)cn1	47% and 52%	27% and 34%	56% and 53%	3% and 5%	0%	15% and 10%	52% and 47%	96% and 94%	16% and 12%	89%
C[C@@H]1CC(=O)Nc2cccc(-c3ccc4c(c3)c(-c3cnn(C)c3)nn4C)c2N1	40% and 30%	17% and 11%	65% and 58%	5% and 6%	1% and 7%		59% and 69%	94% and 93%	17% and 30%	63% and 68%

Same assay, conditions: 12 h, 10 µM, compound concentration 10 uM

Compound	Total Cell Count
COc1c(C)cc(NC(=O)c2nn(Cc3ccc(F)cc3)c3c2CN(C(=O)c2ccc[nH]2)C[C@]3(C)C(N)=O)cc1C	166 and 115
S=C(NCCCc1c[nH]cn1)NCCCN(Cc1ccc(Cl)c(Cl)c1)c1ccc(Br)cn1	220 and 279
C[C@@H]1CC(=O)Nc2cccc(-c3ccc4c(c3)c(-c3cnn(C)c3)nn4C)c2N1	161 and 126

Same assay, conditions: 24 h, 1 µM, compound concentration 1 uM

Compound	Population Apoptotic (%)	Population Fragmented Nuclei (%)	Population Healthy Nuclei (%)	Population Hoechst High Intensity Objects (%)	Population Membrane Permeable-Phenotype (%)	Population Mitochondria Different-Phenotype (%)	Population Mitotic Cells (%)	Population Normal (%)	Population Pyknosed Nuclei (%)	Population Tubulin-Different-Phenotype (%)
C[C@@H]1C[C@H]2[C@@H]3CCC4=CC(=O)C=C[C@]4(C)[C@@]3(F)[C@@H](O)C[C@]2(C)[C@@]1(O)C(=O)CO [DEXAMETHASONE]	48% and 31%	14% and 29%	68% and 50%	5% and 6%	1% and 4%	3% and 1%	52% and 68%	94% and 93%	17% and 19%	26% and 53%
COc1c(C)cc(NC(=O)c2nn(Cc3ccc(F)cc3)c3c2CN(C(=O)c2ccc[nH]2)C[C@]3(C)C(N)=O)cc1C	66% and 48%	25% and 31%	61% and 38%	3% and 6%	1% and 8%	17%	33% and 51%	96% and 93%	12% and 30%	45% and 67%
S=C(NCCCc1c[nH]cn1)NCCCN(Cc1ccc(Cl)c(Cl)c1)c1ccc(Br)cn1	69% and 23%	15% and 30%	74% and 57%	4% and 1%	2%	2% and 6%	30% and 76%	95% and 98%	9% and 11%	28% and 42%
C[C@@H]1CC(=O)Nc2cccc(-c3ccc4c(c3)c(-c3cnn(C)c3)nn4C)c2N1	57% and 35%	16% and 29%	67% and 50%	2% and 7%	2% and 11%	5% and 9%	42% and 65%	97% and 92%	15% and 19%	33% and 60%

Same assay, conditions: 24 h, 1 µM, compound concentration 1 uM

Compound	Total Cell Count
COc1c(C)cc(NC(=O)c2nn(Cc3ccc(F)cc3)c3c2CN(C(=O)c2ccc[nH]2)C[C@]3(C)C(N)=O)cc1C	96 and 95
S=C(NCCCc1c[nH]cn1)NCCCN(Cc1ccc(Cl)c(Cl)c1)c1ccc(Br)cn1	137 and 183
C[C@@H]1CC(=O)Nc2cccc(-c3ccc4c(c3)c(-c3cnn(C)c3)nn4C)c2N1	122 and 112

Same assay, conditions: 24 h, 10 µM, compound concentration 10 uM

Compound	Population Apoptotic (%)	Population Fragmented Nuclei (%)	Population Healthy Nuclei (%)	Population Hoechst High Intensity Objects (%)	Population Membrane Permeable-Phenotype (%)	Population Mitochondria Different-Phenotype (%)	Population Mitotic Cells (%)	Population Normal (%)	Population Pyknosed Nuclei (%)	Population Tubulin-Different-Phenotype (%)
C[C@@H]1C[C@H]2[C@@H]3CCC4=CC(=O)C=C[C@]4(C)[C@@]3(F)[C@@H](O)C[C@]2(C)[C@@]1(O)C(=O)CO [DEXAMETHASONE]	42% and 30%	15% and 30%	65% and 44%	3% and 6%	1% and 10%	6% and 2%	57% and 69%	96% and 93%	18% and 24%	22% and 45%
COc1c(C)cc(NC(=O)c2nn(Cc3ccc(F)cc3)c3c2CN(C(=O)c2ccc[nH]2)C[C@]3(C)C(N)=O)cc1C	65% and 43%	14% and 30%	64% and 47%	3% and 4%	0% and 8%	47% and 26%	34% and 56%	96% and 95%	20% and 21%	90% and 82%
S=C(NCCCc1c[nH]cn1)NCCCN(Cc1ccc(Cl)c(Cl)c1)c1ccc(Br)cn1	66% and 61%	22% and 27%	61% and 59%	1% and 4%	0% and 2%	19% and 7%	33% and 38%	98% and 95%	15% and 13%	93% and 95%
C[C@@H]1CC(=O)Nc2cccc(-c3ccc4c(c3)c(-c3cnn(C)c3)nn4C)c2N1	75% and 42%	19% and 13%	69% and 57%	10% and 5%	0% and 1%		25% and 57%	89% and 94%	11% and 29%	66% and 76%

Same assay, conditions: 24 h, 10 µM, compound concentration 10 uM

Compound	Total Cell Count
COc1c(C)cc(NC(=O)c2nn(Cc3ccc(F)cc3)c3c2CN(C(=O)c2ccc[nH]2)C[C@]3(C)C(N)=O)cc1C	159 and 110
S=C(NCCCc1c[nH]cn1)NCCCN(Cc1ccc(Cl)c(Cl)c1)c1ccc(Br)cn1	214 and 248
C[C@@H]1CC(=O)Nc2cccc(-c3ccc4c(c3)c(-c3cnn(C)c3)nn4C)c2N1	158 and 119

Same assay, conditions: 48 h, 1 µM, compound concentration 1 uM

Compound	Population Apoptotic (%)	Population Fragmented Nuclei (%)	Population Healthy Nuclei (%)	Population Hoechst High Intensity Objects (%)	Population Membrane Permeable-Phenotype (%)	Population Mitochondria Different-Phenotype (%)	Population Mitotic Cells (%)	Population Normal (%)	Population Pyknosed Nuclei (%)	Population Tubulin-Different-Phenotype (%)
C[C@@H]1C[C@H]2[C@@H]3CCC4=CC(=O)C=C[C@]4(C)[C@@]3(F)[C@@H](O)C[C@]2(C)[C@@]1(O)C(=O)CO [DEXAMETHASONE]	46% and 37%	22% and 38%	52% and 46%	6% and 4%	2% and 4%	4%	53% and 62%	93% and 95%	24% and 14%	34% and 53%
COc1c(C)cc(NC(=O)c2nn(Cc3ccc(F)cc3)c3c2CN(C(=O)c2ccc[nH]2)C[C@]3(C)C(N)=O)cc1C	87% and 70%	29% and 34%	61% and 45%	7% and 5%	0% and 10%	10%	12% and 29%	92% and 94%	8% and 19%	45% and 69%
S=C(NCCCc1c[nH]cn1)NCCCN(Cc1ccc(Cl)c(Cl)c1)c1ccc(Br)cn1	75% and 35%	27% and 30%	67% and 59%	3% and 4%	0% and 5%	0% and 3%	25% and 64%	96% and 95%	5% and 10%	24% and 36%
C[C@@H]1CC(=O)Nc2cccc(-c3ccc4c(c3)c(-c3cnn(C)c3)nn4C)c2N1	50% and 30%	25% and 36%	60% and 50%	5% and 2%		6% and 8%	50% and 69%	94% and 97%	14% and 13%	21% and 60%

Same assay, conditions: 48 h, 1 µM, compound concentration 1 uM

Compound	Total Cell Count
COc1c(C)cc(NC(=O)c2nn(Cc3ccc(F)cc3)c3c2CN(C(=O)c2ccc[nH]2)C[C@]3(C)C(N)=O)cc1C	99 and 91
S=C(NCCCc1c[nH]cn1)NCCCN(Cc1ccc(Cl)c(Cl)c1)c1ccc(Br)cn1	156 and 178
C[C@@H]1CC(=O)Nc2cccc(-c3ccc4c(c3)c(-c3cnn(C)c3)nn4C)c2N1	114 and 102

Same assay, conditions: 48 h, 10 µM, compound concentration 10 uM

Compound	Population Apoptotic (%)	Population Fragmented Nuclei (%)	Population Healthy Nuclei (%)	Population Hoechst High Intensity Objects (%)	Population Membrane Permeable-Phenotype (%)	Population Mitochondria Different-Phenotype (%)	Population Mitotic Cells (%)	Population Normal (%)	Population Pyknosed Nuclei (%)	Population Tubulin-Different-Phenotype (%)
C[C@@H]1C[C@H]2[C@@H]3CCC4=CC(=O)C=C[C@]4(C)[C@@]3(F)[C@@H](O)C[C@]2(C)[C@@]1(O)C(=O)CO [DEXAMETHASONE]	50% and 37%	22% and 36%	55% and 43%	4% and 7%	0% and 10%	7% and 0%	50% and 62%	95% and 92%	22% and 20%	19% and 39%
COc1c(C)cc(NC(=O)c2nn(Cc3ccc(F)cc3)c3c2CN(C(=O)c2ccc[nH]2)C[C@]3(C)C(N)=O)cc1C	60% and 77%	22% and 41%	60% and 51%	4% and 2%	0% and 3%		39% and 22%	95% and 97%	17% and 7%	92% and 75%
S=C(NCCCc1c[nH]cn1)NCCCN(Cc1ccc(Cl)c(Cl)c1)c1ccc(Br)cn1	62% and 63%	27% and 31%	59% and 60%	6% and 5%	0%	7% and 1%	37% and 36%	93% and 94%	12% and 7%	91% and 86%
C[C@@H]1CC(=O)Nc2cccc(-c3ccc4c(c3)c(-c3cnn(C)c3)nn4C)c2N1	92% and 60%	17%	73% and 62%	3% and 4%	0% and 6%			96% and 95%	8% and 19%	68% and 69%

Same assay, conditions: 48 h, 10 µM, compound concentration 10 uM

Compound	Total Cell Count
COc1c(C)cc(NC(=O)c2nn(Cc3ccc(F)cc3)c3c2CN(C(=O)c2ccc[nH]2)C[C@]3(C)C(N)=O)cc1C	166 and 122
S=C(NCCCc1c[nH]cn1)NCCCN(Cc1ccc(Cl)c(Cl)c1)c1ccc(Br)cn1	230 and 293
C[C@@H]1CC(=O)Nc2cccc(-c3ccc4c(c3)c(-c3cnn(C)c3)nn4C)c2N1	162 and 122
